Data reported in ChEMBL document CHEMBL5230144, “Synthesis and Biological Evaluation of Celastrol Derivatives with Improved Cytotoxic Selectivity and Antitumor Activities” (J Nat Prod, 2021).

How the values were obtained:
MDA-MB-231 = assay: cells; conditions: Homo sapiens, MDA-MB-231, 48 h
[1] = Cytotoxicity against human mesenchymal bone marrow stem cells measured after 48 hrs by MTT assay; format: toxicity, cell-based
A549 = assay: cells; conditions: Homo sapiens, A549, 48 h
MCF7 = assay: cells; conditions: Homo sapiens, MCF7, 48 h
[2] = biological target: Heat shock protein HSP 90-beta/Hsp90 co-chaperone Cdc37 (Homo sapiens, UniProt P08238+Q16543); assay: Disruption of His-tagged full length HSP90 (unknown origin)/GST-tagged Cdc37 (unknown origin) at 50 uM measured after 1 hr by HTRF method; format: protein-complex assay
Outline: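 HTRF in PBS with […], pH 7.3: His-tagged full-length Hsp90 and GST-tagged Cdc37 (each 250 nM final) with compound, 37 °C for 1 h. Anti-GST-Cryptate and anti-6His-XL665 then added for 0.5 h at 37 °C. Time-resolved fluorescence read at ex 320 nm, em 665/620 nm; ratio (665/620) × 10 000.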

KB = assay: cells; conditions: Homo sapiens, 48 h

Structure (SMILES) | IC50 (MDA-MB-231) | IC50 at 48 h [1] | IC50 (A549) | IC50 (MCF7) | inhibition [2] | IC50 (KB)
C#CCOC(=O)[C@]1(C)CC[C@]2(C)CC[C@]3(C)C4=CC=C5C(=CC(=O)C(OC(=O)N6CCN(c7ccc(Cl)cc7)CC6)=C5C)[C@]4(C)CC[C@@]3(C)[C@@H]2C1 | 0.2 µM | 1.6 µM |  |  |  | 
C#CCOC(=O)[C@]1(C)CC[C@]2(C)CC[C@]3(C)C4=CC=C5C(=CC(=O)C(OC(=O)N6CCN(c7ccccc7Cl)CC6)=C5C)[C@]4(C)CC[C@@]3(C)[C@@H]2C1 | 0.2 µM | 1.9 µM |  |  |  | 
CCCOC(=O)[C@]1(C)CC[C@]2(C)CC[C@]3(C)C4=CC=C5C(=CC(=O)C(O)=C5C)[C@]4(C)CC[C@@]3(C)[C@@H]2C1 | 0.8 µM |  | 1.1 µM | 0.5 µM | 87.4% | 0.6 µM
C#CCOC(=O)[C@]1(C)CC[C@]2(C)CC[C@]3(C)C4=CC=C5C(=CC(=O)C(OC(=O)N6CCCC6)=C5C)[C@]4(C)CC[C@@]3(C)[C@@H]2C1 | 0.2 µM | 2.7 µM |  |  |  | 
C#CCOC(=O)[C@]1(C)CC[C@]2(C)CC[C@]3(C)C4=CC=C5C(=CC(=O)C(OC(=O)CCC)=C5C)[C@]4(C)CC[C@@]3(C)[C@@H]2C1 | 0.4 µM | 2.6 µM |  |  |  | 
C#CCOC(=O)[C@]1(C)CC[C@]2(C)CC[C@]3(C)C4=CC=C5C(=CC(=O)C(OC(=O)/C=C/c6ccccc6F)=C5C)[C@]4(C)CC[C@@]3(C)[C@@H]2C1 | 0.3 µM | 1.4 µM |  |  |  | 
C#CCOC(=O)[C@]1(C)CC[C@]2(C)CC[C@]3(C)C4=CC=C5C(=CC(=O)C(OC(=O)N6c7ccccc7Sc7ccccc76)=C5C)[C@]4(C)CC[C@@]3(C)[C@@H]2C1 | 0.2 µM | 2.9 µM |  |  |  | 
COC(=O)[C@]1(C)CC[C@]2(C)CC[C@]3(C)C4=CC=C5C(=CC(=O)C(O)=C5C)[C@]4(C)CC[C@@]3(C)[C@@H]2C1 [PRISTIMERIN] | 0.8 µM |  | 1.1 µM | 0.9 µM | 83.1% | 0.9 µM
C#CCOC(=O)[C@]1(C)CC[C@]2(C)CC[C@]3(C)C4=CC=C5C(=CC(=O)C(OC(=O)N6CCN(c7ccccc7)CC6)=C5C)[C@]4(C)CC[C@@]3(C)[C@@H]2C1 | 0.2 µM | 1.8 µM |  |  |  | 
C#CCOC(=O)[C@]1(C)CC[C@]2(C)CC[C@]3(C)C4=CC=C5C(=CC(=O)C(OC(=O)N6c7ccccc7C=Cc7ccccc76)=C5C)[C@]4(C)CC[C@@]3(C)[C@@H]2C1 | 0.2 µM | 2.2 µM |  |  |  | 
C#CCOC(=O)[C@]1(C)CC[C@]2(C)CC[C@]3(C)C4=CC=C5C(=CC(=O)C(OC(=O)/C=C/c6cccc(Cl)c6)=C5C)[C@]4(C)CC[C@@]3(C)[C@@H]2C1 | 0.3 µM | 2 µM |  |  |  | 
C=CCOC(=O)[C@]1(C)CC[C@]2(C)CC[C@]3(C)C4=CC=C5C(=CC(=O)C(O)=C5C)[C@]4(C)CC[C@@]3(C)[C@@H]2C1 | 0.8 µM |  | 0.8 µM | 0.4 µM | 89.9% | 0.3 µM
C#CCOC(=O)[C@]1(C)CC[C@]2(C)CC[C@]3(C)C4=CC=C5C(=CC(=O)C(OC(=O)N6CCN(c7ccccc7OC)CC6)=C5C)[C@]4(C)CC[C@@]3(C)[C@@H]2C1 | 0.3 µM | 1.8 µM |  |  |  | 
C#CCOC(=O)[C@]1(C)CC[C@]2(C)CC[C@]3(C)C4=CC=C5C(=CC(=O)C(OC(=O)C=C)=C5C)[C@]4(C)CC[C@@]3(C)[C@@H]2C1 | 0.7 µM | 3.7 µM |  |  |  | 
C#CCOC(=O)[C@]1(C)CC[C@]2(C)CC[C@]3(C)C4=CC=C5C(=CC(=O)C(OC(=O)N6CCN(c7cccc(OC)c7)CC6)=C5C)[C@]4(C)CC[C@@]3(C)[C@@H]2C1 | 0.3 µM | 1.8 µM |  |  |  | 
C#CCOC(=O)[C@]1(C)CC[C@]2(C)CC[C@]3(C)C4=CC=C5C(=CC(=O)C(OC(=O)N6CCN(C)CC6)=C5C)[C@]4(C)CC[C@@]3(C)[C@@H]2C1 | 0.3 µM | 2 µM |  |  |  | 
C#CCOC(=O)[C@]1(C)CC[C@]2(C)CC[C@]3(C)C4=CC=C5C(=CC(=O)C(OC(=O)N(C)CC)=C5C)[C@]4(C)CC[C@@]3(C)[C@@H]2C1 | 0.3 µM | 3 µM |  |  |  | 
C#CCOC(=O)[C@]1(C)CC[C@]2(C)CC[C@]3(C)C4=CC=C5C(=CC(=O)C(OC(=O)N(CC)CC)=C5C)[C@]4(C)CC[C@@]3(C)[C@@H]2C1 | 0.3 µM | 3.2 µM |  |  |  | 

Structure (SMILES) | IC50 (MDA-MB-231) | IC50 at 48 h [1] | IC50 (A549) | IC50 (MCF7) | inhibition [2] | IC50 (KB)
CCOC(=O)[C@]1(C)CC[C@]2(C)CC[C@]3(C)C4=CC=C5C(=CC(=O)C(O)=C5C)[C@]4(C)CC[C@@]3(C)[C@@H]2C1 | 0.7 µM |  | 1.7 µM | 1 µM | 85.7% | 1 µM
C#CCOC(=O)[C@]1(C)CC[C@]2(C)CC[C@]3(C)C4=CC=C5C(=CC(=O)C(OC(=O)/C=C/C)=C5C)[C@]4(C)CC[C@@]3(C)[C@@H]2C1 | 0.5 µM | 3 µM |  |  |  | 
C#CCOC(=O)[C@]1(C)CC[C@]2(C)CC[C@]3(C)C4=CC=C5C(=CC(=O)C(OC(=O)/C=C/c6cccc(C)c6)=C5C)[C@]4(C)CC[C@@]3(C)[C@@H]2C1 | 0.4 µM | 2.9 µM |  |  |  | 
C#CCOC(=O)[C@]1(C)CC[C@]2(C)CC[C@]3(C)C4=CC=C5C(=CC(=O)C(OC(C)=O)=C5C)[C@]4(C)CC[C@@]3(C)[C@@H]2C1 | 0.5 µM | 2.4 µM |  |  |  | 
C#CCOC(=O)[C@]1(C)CC[C@]2(C)CC[C@]3(C)C4=CC=C5C(=CC(=O)C(OC(=O)N(C)CCC)=C5C)[C@]4(C)CC[C@@]3(C)[C@@H]2C1 | 0.3 µM | 0.9 µM |  |  |  | 
C#CCOC(=O)[C@]1(C)CC[C@]2(C)CC[C@]3(C)C4=CC=C5C(=CC(=O)C(OC(=O)c6ccc(Br)cc6)=C5C)[C@]4(C)CC[C@@]3(C)[C@@H]2C1 | 0.3 µM | 2.2 µM |  |  |  | 
C#CCOC(=O)[C@]1(C)CC[C@]2(C)CC[C@]3(C)C4=CC=C5C(=CC(=O)C(OC(=O)N(C)C)=C5C)[C@]4(C)CC[C@@]3(C)[C@@H]2C1 | 0.2 µM | 2 µM |  |  |  | 
C#CCOC(=O)[C@]1(C)CC[C@]2(C)CC[C@]3(C)C4=CC=C5C(=CC(=O)C(OC(=O)N(CCCC)CCCC)=C5C)[C@]4(C)CC[C@@]3(C)[C@@H]2C1 | 0.1 µM | 1.2 µM |  |  |  | 
C#CCOC(=O)[C@]1(C)CC[C@]2(C)CC[C@]3(C)C4=CC=C5C(=CC(=O)C(OC(=O)N6CCCCC6)=C5C)[C@]4(C)CC[C@@]3(C)[C@@H]2C1 | 0.1 µM | 2.4 µM |  |  |  | 
C#CCOC(=O)[C@]1(C)CC[C@]2(C)CC[C@]3(C)C4=CC=C5C(=CC(=O)C(OC(=O)c6ccc(F)cc6)=C5C)[C@]4(C)CC[C@@]3(C)[C@@H]2C1 | 0.4 µM | 2 µM |  |  |  | 
CC1=C(O)C(=O)C=C2C1=CC=C1[C@@]2(C)CC[C@@]2(C)[C@@H]3C[C@](C)(C(=O)OCCC(C)C)CC[C@]3(C)CC[C@]12C | 1.1 µM |  | 4.2 µM | 2 µM | 87.8% | 1.9 µM
C#CCOC(=O)[C@]1(C)CC[C@]2(C)CC[C@]3(C)C4=CC=C5C(=CC(=O)C(OC(=O)N(CCC)CCC)=C5C)[C@]4(C)CC[C@@]3(C)[C@@H]2C1 | 0.3 µM | 0.9 µM |  |  |  | 
C#CCOC(=O)[C@]1(C)CC[C@]2(C)CC[C@]3(C)C4=CC=C5C(=CC(=O)C(OC(=O)/C=C/c6ccccc6)=C5C)[C@]4(C)CC[C@@]3(C)[C@@H]2C1 | 0.5 µM | 2.8 µM |  |  |  | 
CC1=C(O)C(=O)C=C2C1=CC=C1[C@@]2(C)CC[C@@]2(C)[C@@H]3C[C@](C)(C(=O)OCCBr)CC[C@]3(C)CC[C@]12C | 0.1 µM |  | 1.6 µM | 1.1 µM | 86.3% | 1 µM
C#CCOC(=O)[C@]1(C)CC[C@]2(C)CC[C@]3(C)C4=CC=C5C(=CC(=O)C(OC(=O)N6c7ccccc7CCc7ccccc76)=C5C)[C@]4(C)CC[C@@]3(C)[C@@H]2C1 | 0.3 µM | 1 µM |  |  |  | 
C#CCOC(=O)[C@]1(C)CC[C@]2(C)CC[C@]3(C)C4=CC=C5C(=CC(=O)C(OC(=O)N(c6ccccc6)c6ccccc6)=C5C)[C@]4(C)CC[C@@]3(C)[C@@H]2C1 | 0.2 µM | 3.1 µM |  |  |  | 
C#CCOC(=O)[C@]1(C)CC[C@]2(C)CC[C@]3(C)C4=CC=C5C(=CC(=O)C(OC(=O)C(=C)C)=C5C)[C@]4(C)CC[C@@]3(C)[C@@H]2C1 | 0.4 µM | 2.4 µM |  |  |  | 
C#CCOC(=O)[C@]1(C)CC[C@]2(C)CC[C@]3(C)C4=CC=C5C(=CC(=O)C(OC(=O)N(C)CCCC)=C5C)[C@]4(C)CC[C@@]3(C)[C@@H]2C1 | 0.3 µM | 1 µM |  |  |  | 
